Drawing on the RNAGym collection of RNA variant scans (doi:10.1126/science.aae0568), this text covers yeast fitness for 38 variants.

Fewer inactive variants are shown than the library holds. Some results are limits rather than exact numbers.

The labels stand for the following.
B1: tRNA (parent)
chain: GUUCCGUUGGCGUAAUGGUAACGCGUCUCCCUCCUAAGGAGAAGACUGCGGGUUCGAGUCCCGUACGGAACG

In the series the parent is B1. Nature of the series: yeast fitness relative to wild type (ratio to wild type); higher = fitter; tRNA-Arg(CCU), competitive growth, 37 C, YPD. Summed up: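 Gene amplicons from the start population and from each of six end populations were read by 100-nucleotide paired-end sequencing. Those end populations came from pooled Saccharomyces cerevisiae strains carrying tRNA-Arg(CCU) gene variants at the native locus, competed in YPD at 37°C for 24 hours. Fitness relative to wild type was worked out from changes in genotype frequencies. Genotypes needed ≥ 100 starting reads, and estimates < 0.5 were set to 0.5.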
GAUCCGUUGGCGUAAUGGUAACGCGUCUCCCUCCUAAGGAGAAGACGGCGGGUUCGAGUCCCGUACGGAACG: the yeast fitness was found to be 0.583. As for GUUCCGUUGGCGUAAUGGUAACGCGUCUUGCUCCUAAGGAGAAGACUGCGGGUUCGAGACCCGUACGGAACG, the figure is 0.617; as for GUUCCGUUGGCGUAAUGGUAGCGCGUCUCCGUCCUAAGGAGAAGACUGCGGGUUCGAGUCCCGUCCGGAACG, 0.674. As for GUUCCGUUGGCGUAAUGGUAACGCGUCUCCCACCUAAGGAGAAGACUGCGGGUUCGAGUCCCGUACGGACCG, the figure is 0.741. As for GUUCGGUUGGCGUAAUGGUAACGCGUCUCCCUCCUAAGGAGAAGACUGCGAGUUCGAGUCCGGUACGGAACG, the figure is not above 0.5; as for GUUCCGUUGGUGUAAUGGUAACGCGUCUCCCUCCUAAGGAGAAGACUGCGGGUCCGAGUCUCGUACGGAACG, not above 0.5; as for GUUCCGUUGGCGUAAUGGUAACGCGCCUCCCUCCUAAGGGGAAGACUGCGGGUUCGAGUCCCGUAUGGAACG, 0.563. Regarding GUUCCGUUGGCGUAAUGGUACCGCGUCUCCCUCCUAAGGAGAAGACUGCGGGUUCGAGUCCCCUACGGAACG, the yeast fitness was 0.779. GUUCCGUUGGCGUAAUGGUAACGCGUCUCCCUCCUAAGGAGAAGACUGCGGGUUCGAGUCGCGUACGGUACG: the yeast fitness was 0.635. As to GUUCGGUUGGCGUAAUGGUAACGCAUCUCCCUCCUAAGGAGAAGACUGCGGGUUCGAGUCCCGUGCGGAACG, the yeast fitness turned out to be 0.763. GUUCCCUUGGCGUACUGGUACCGCGUCUCCCUCUUAUGGAGAAGACUGCGGGUUCGAGUCCCGUACGGAACG: the yeast fitness was 0.502. As for GUUCCGUUGGCGUAAUGAUAACGCGUCUCUCUCCUAAGGAGAAGCCUGCGGCUUCGAGUCCCGUACGGAACG, the figure is not above 0.5; as for GUUCCGUUGGCGUAAUGGUAACGCGUCUCCUUCCUAAGGAGAAGACUGCGGGUUUGAGUCCCGUACGGAUCG, 0.567.

As for GUUCCGUUGGCGUAAUGGUAAGGCGUGUCCGUCCUAAGGAGAAGACUGUGGGUUCGAGUCGCGUACGGUACG, the yeast fitness came to 0.534. On to GUUCCGUUGGCGUAAUGGUAACCCGUCUCCCUCCUAAGGAGUAGACUGCGGGUUCGAGUCCCGUACGGAACG, for which the yeast fitness is 0.65. Regarding GUUCCGUUGGCGUUAUGGUAACGCGUCUCCAUCCUAAGGAGAAGACUGCGGGUUCGAGUCCCGUAAGGAACG, the yeast fitness is not above 0.5. As for GUUCCGUUGGCGAAAUGGUAACGCGUCUCCCUCCUAAGGAGAAGACUGCGGGUUCGAGACCCGUACGGAACG, the figure is 0.827; as for GUUCCGUUGGCGUAAUGGUAACGCGUCUCCCUCCUAAGGAGAUGACUGCGGGUACGAGUCCCGUACGGAACG, 0.683. As for GUUCCGUUGGCGUAAUGGCAACGCGGCUCCCUCCUAAGGAGAAGACUGCGGGUUCGGGUCCCGUACGGAACG, the figure is not above 0.5; as for GCUCCGUUGGCGUAAUGGUAACGCGUCUGCCUCCUAAGCAGAAGACUGCGGGUUAGAGUCCCGUACGGAACG, not above 0.5; as for GUUCCGUUGGCGUAAUGGUAACGAGUCUCCCUCCUAAGGAGCAGACUGCGGGUUCGAGUCCCGCACGGAACG, not above 0.5. For the variant GUUCCGUUGGCGUCAUGGUAACGCGUCUCCCUCUUGAGCAGAAGACUGCGGGUUCGAGUCCCGUACGGAACG, the yeast fitness amounted to 0.535.

As to GUCCCGUUGGCGUAAUGGUAACGCGUGACCCUCCUAAGGAGAAGACUGCGGGUUCGAGUCCCGUACGGAACG, the yeast fitness was not above 0.5.

Turning to GUUCCGAUGGCGUAAUGGUAACGCGUCUCCCUCGUAAGGAGAAGACUGCGGGCUCGAGUCCCGUACGGAACG, the yeast fitness worked out at 0.726. On to GUUCCGUUGGCAUAAUGGUAACGCGUCUCCCUCCUUAGGAGAAGACUGCGGGUCCGAGUCCCGUACGGAACG, for which the yeast fitness was found to be 0.54.

As for GUUCCGUUGGCGUAAUGGUACUGCGUCUCCCUCCUAACGCGAAGACUGCGGGUUCGAGUCCAGUACGGAACG, the yeast fitness amounted to 0.559. Consider GUUCCGUUGGCGUAAUGAUAACGCGUCUCCCUCCUACGGAGAAGACUGCGGGUUUGGGUCCCGUACGGAACG, for which the yeast fitness is not above 0.5. As for GUUCCGUUGGCGUAAUGGUAACGGGUCUCCCUCCUAUGGAGAAGACUGUGGGUUCGAGACCCGUACGGAACG, the figure is not above 0.5. As for GUUCAGUUGGCGUAAUGGUAACGCCUCUCCCUCCUAAGGAGAAGACUGCGGGUUCGAGUCCCGUAGGGAACG, the figure is not above 0.5; as for GUUCCGUUGGCGUAAUGGUAAGGCGUCUCCCUCCUAAGGAGAAGACUGGGGGUUCGAGUCCGGUACGGAACG, not above 0.5; as for GUUUCGUUGGCGUAAUGGUAACGCGUCUCCCUUCUAAGGAGAAGACUGCCGGUUCGAGUCCCGUACGGAACG, not above 0.5. As for GUUGCGUUGGCGUAACGGUAACGCGUCUCCUUCCUAAGGAGGAGACUGCGGGUUCGAGUCCCGUACGGAACG, the figure is not above 0.5. As for GUUCCGUUGGCGUAAUGGUAACGUGUCUCCCUCCUAAGGAGAAGACUGCGGGUUCGCGUCUCGUACGGAACG, the yeast fitness was not above 0.5. Regarding GUUCCGUAGGCAUCAUGGUAACGCGUCUCCCUCCUAAGGAGAAGACUGCGGGUUCGAGUUCCGUACCGAACG, the yeast fitness is not above 0.5. As for GUUCCGUUGGCGUAAUAGUAACGCGUCUCCCUCCUAAGGAGAAGACUGCGGGUUCGAGUCCCGUACGGAACG, the figure is 0.835; as for GUUGCGUUGGCGUAAUGGUAACGCGUCUCCCUCCUAAGGAGAAGACUGCGGGUUCGAGUCACGUACAGAACG, 0.553; as for GUUGCGUUGGCGUAAUGGUAACGCGUCUACCUGCUAAGGAGAAGCCUGCGGGUUCGAGUCCCGUACGGAACG, 0.588. As for GUUCCGUUGGCGUAAUGGUAACGCGUGACGUUCCUAAGGAGAAGACUGCGGGUUCGAGUCCCGUACGGAACG, the figure is 0.51.
